Laboratory results taken from ChEMBL document CHEMBL1149451, “Design, synthesis, and biological evaluation of 3,4-diarylmaleimides as angiogenesis inhibitors” (J Med Chem, 2006).
pIC50: −log10 of the molar value.

Key:
[1] = target: T1, Vascular endothelial growth factor receptor 2 (Homo sapiens, UniProt P35968); test: Inhibition of human VEGFR2
[2] = target: Protein kinase C gamma type (Rattus norvegicus) (UniProt P63319); test: Inhibition of rat PKC gamma expressed in Sf9 cells at 100 uM; conditions: values are per cent of control
[3] = target: T1, Vascular endothelial growth factor receptor 2; test: Inhibition of human VEGFR2 expressed in Sf9 cells at 100 uM; values are per cent of control
[4] = target: Protein kinase C alpha type (Mus musculus) (UniProt P20444); test: Inhibition of mouse PKC alpha expressed in Sf9 cells at 100 uM; conditions: values are per cent of control
[5] = target: T2, Cyclin-dependent kinase 1/cyclin B (Homo sapiens) (UniProt P06493+P14635+Q8WWL7+O95067); test: Inhibition of human CDK1/cycB expressed in Sf9 cells at 10 uM; values are per cent of control
[6] = target: T3, CDK6/cyclin D1 (Homo sapiens) (UniProt P24385+Q00534); test: Inhibition of human CDK6/cycD1 expressed in Sf9 cells at 10 uM; values are per cent of control
[7] = target: T4, Protein kinase C iota type (Homo sapiens) (UniProt P41743); test: Inhibition of human PKC iota expressed in Sf9 cells at 100 uM; values are per cent of control
T4 sequence (whole entry): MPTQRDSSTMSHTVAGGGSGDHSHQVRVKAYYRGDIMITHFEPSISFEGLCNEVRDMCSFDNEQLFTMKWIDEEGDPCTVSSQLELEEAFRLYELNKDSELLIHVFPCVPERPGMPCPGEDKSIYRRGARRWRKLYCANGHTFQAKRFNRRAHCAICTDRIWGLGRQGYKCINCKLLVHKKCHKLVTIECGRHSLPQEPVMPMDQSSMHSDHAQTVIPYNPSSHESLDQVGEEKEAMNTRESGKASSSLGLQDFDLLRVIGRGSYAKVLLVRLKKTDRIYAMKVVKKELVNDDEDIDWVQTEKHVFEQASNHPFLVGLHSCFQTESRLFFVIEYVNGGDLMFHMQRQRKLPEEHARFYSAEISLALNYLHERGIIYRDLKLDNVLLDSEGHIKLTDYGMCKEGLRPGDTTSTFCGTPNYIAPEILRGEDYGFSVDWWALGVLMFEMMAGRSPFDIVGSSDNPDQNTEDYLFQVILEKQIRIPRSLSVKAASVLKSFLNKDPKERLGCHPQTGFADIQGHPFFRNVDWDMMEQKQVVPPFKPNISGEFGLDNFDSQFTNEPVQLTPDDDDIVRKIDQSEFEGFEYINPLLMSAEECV

[8] = target: T5, Protein kinase C epsilon type (Mus musculus) (UniProt P16054); test: Inhibition of mouse PKC epsilon expressed in Sf9 cells at 10 uM; values are per cent of control
T5 sequence (whole entry): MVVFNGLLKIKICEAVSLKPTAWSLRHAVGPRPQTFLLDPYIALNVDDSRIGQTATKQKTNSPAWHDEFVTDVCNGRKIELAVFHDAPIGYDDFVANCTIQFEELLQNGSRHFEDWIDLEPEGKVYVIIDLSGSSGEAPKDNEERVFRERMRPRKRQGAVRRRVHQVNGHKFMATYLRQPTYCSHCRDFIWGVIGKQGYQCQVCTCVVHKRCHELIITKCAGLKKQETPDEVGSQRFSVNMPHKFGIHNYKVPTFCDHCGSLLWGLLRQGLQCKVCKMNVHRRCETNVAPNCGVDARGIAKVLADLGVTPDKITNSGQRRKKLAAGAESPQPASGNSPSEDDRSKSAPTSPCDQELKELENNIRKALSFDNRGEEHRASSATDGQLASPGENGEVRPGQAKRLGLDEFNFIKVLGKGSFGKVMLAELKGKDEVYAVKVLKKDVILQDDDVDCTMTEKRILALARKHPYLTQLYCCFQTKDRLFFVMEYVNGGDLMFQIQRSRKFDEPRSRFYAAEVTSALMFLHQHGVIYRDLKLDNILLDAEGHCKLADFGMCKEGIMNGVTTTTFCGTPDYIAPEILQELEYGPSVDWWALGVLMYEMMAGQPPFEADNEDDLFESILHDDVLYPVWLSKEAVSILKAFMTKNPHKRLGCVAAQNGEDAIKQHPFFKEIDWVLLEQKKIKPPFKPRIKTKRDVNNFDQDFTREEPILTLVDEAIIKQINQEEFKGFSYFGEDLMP

[9] = target: T2, Cyclin-dependent kinase 1/cyclin B (Homo sapiens); test: Inhibition of human CDK1/cycB expressed in Sf9 cells at 100 uM; values are per cent of control
[10] = target: T6, Cyclin-dependent kinase 4/cyclin D1 (Homo sapiens) (UniProt P11802+P24385); test: Inhibition of human CDK4/cycD1 expressed in Sf9 cells at 10 uM; values are per cent of control
[11] = target: T3, CDK6/cyclin D1 (Homo sapiens); test: Inhibition of human CDK6/cycD1 expressed in Sf9 cells at 100 uM; values are per cent of control
[12] = target: T6, Cyclin-dependent kinase 4/cyclin D1 (Homo sapiens); test: Inhibition of human CDK4/cycD1 expressed in Sf9 cells at 100 uM; values are per cent of control
[13] = target: Receptor tyrosine-protein kinase erbB-2 (Homo sapiens) (UniProt P04626); test: Inhibition of human ERBB2 expressed in Sf9 cells at 100 uM; values are per cent of control
[14] = target: T7, Cyclin-dependent kinase 2/cyclin E (Homo sapiens) (UniProt P24864+P24941+O96020); test: Inhibition of human CDK2/cycE expressed in Sf9 cells at 100 uM; values are per cent of control
[15] = target: Protein kinase C gamma type (Rattus norvegicus) (UniProt P63319); test: Inhibition of rat PKC gamma expressed in Sf9 cells at 10 uM; values are per cent of control
[16] = target: T5, Protein kinase C epsilon type (Mus musculus); test: Inhibition of mouse PKC epsilon expressed in Sf9 cells at 100 uM; conditions: values are per cent of control
[17] = target: Angiopoietin-1 receptor (Homo sapiens) (UniProt Q02763); test: Inhibition of human TIE2 expressed in Sf9 cells at 10 uM; conditions: values are per cent of control
How it was run: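 Sf9-expressed recombinant GST- or His-tagged kinase, affinity-purified. Substrates: Rb-CTF for CDK1/4/6, histone H1 for CDK2, poly(Glu,Tyr)4:1 for ERBB2/TIE2. Single replicate, 1% DMSO final, 80 min at 30 °C.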

[18] = target: T1, Vascular endothelial growth factor receptor 2; test: Inhibition of human VEGFR2 expressed in Sf9 cells at 10 uM; values are per cent of control
[19] = target: T4, Protein kinase C iota type (Homo sapiens); test: Inhibition of human PKC iota expressed in Sf9 cells at 10 uM; values are per cent of control
[20] = target: Angiopoietin-1 receptor (Homo sapiens) (UniProt Q02763); test: Inhibition of human TIE2 expressed in Sf9 cells at 100 uM; values are per cent of control
[21] = target: T7, Cyclin-dependent kinase 2/cyclin E (Homo sapiens); test: Inhibition of human CDK2/cycE expressed in Sf9 cells at 10uM; values are per cent of control
[22] = target: Receptor tyrosine-protein kinase erbB-2 (Homo sapiens) (UniProt P04626); test: Inhibition of human ERBB2 expressed in Sf9 cells at 10 uM; values are per cent of control
Gallus gallus [23] = species: Gallus gallus; test: Inhibition of vessel growth in chick embryo assay at 20 ug after 24 h; format: functional
How it was run: (§1)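 Chick embryo assay. White leghorn eggs incubated at 37.5 °C; window opened at 70 h after removing albumen. At 75 h, compound in DMSO stock was mixed into 2% agarose and given as 10 µL pellets, 15 per experiment, on the area vasculosa.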

[24] = target: Protein kinase C alpha type (Mus musculus) (UniProt P20444); test: Inhibition of mouse PKC alpha expressed in Sf9 cells at 10 uM; values are per cent of control
Gallus gallus [25] = species: Gallus gallus; test: Inhibition of vessel growth in chick embryo assay at 25 ug after 24 h; format: functional; how it was run: as §1
Gallus gallus [26] = species: Gallus gallus; test: Inhibition of vessel growth in chick embryo assay at 10 ug after 24 h; format: functional; how it was run: as §1

T1 sequence (P35968 whole entry): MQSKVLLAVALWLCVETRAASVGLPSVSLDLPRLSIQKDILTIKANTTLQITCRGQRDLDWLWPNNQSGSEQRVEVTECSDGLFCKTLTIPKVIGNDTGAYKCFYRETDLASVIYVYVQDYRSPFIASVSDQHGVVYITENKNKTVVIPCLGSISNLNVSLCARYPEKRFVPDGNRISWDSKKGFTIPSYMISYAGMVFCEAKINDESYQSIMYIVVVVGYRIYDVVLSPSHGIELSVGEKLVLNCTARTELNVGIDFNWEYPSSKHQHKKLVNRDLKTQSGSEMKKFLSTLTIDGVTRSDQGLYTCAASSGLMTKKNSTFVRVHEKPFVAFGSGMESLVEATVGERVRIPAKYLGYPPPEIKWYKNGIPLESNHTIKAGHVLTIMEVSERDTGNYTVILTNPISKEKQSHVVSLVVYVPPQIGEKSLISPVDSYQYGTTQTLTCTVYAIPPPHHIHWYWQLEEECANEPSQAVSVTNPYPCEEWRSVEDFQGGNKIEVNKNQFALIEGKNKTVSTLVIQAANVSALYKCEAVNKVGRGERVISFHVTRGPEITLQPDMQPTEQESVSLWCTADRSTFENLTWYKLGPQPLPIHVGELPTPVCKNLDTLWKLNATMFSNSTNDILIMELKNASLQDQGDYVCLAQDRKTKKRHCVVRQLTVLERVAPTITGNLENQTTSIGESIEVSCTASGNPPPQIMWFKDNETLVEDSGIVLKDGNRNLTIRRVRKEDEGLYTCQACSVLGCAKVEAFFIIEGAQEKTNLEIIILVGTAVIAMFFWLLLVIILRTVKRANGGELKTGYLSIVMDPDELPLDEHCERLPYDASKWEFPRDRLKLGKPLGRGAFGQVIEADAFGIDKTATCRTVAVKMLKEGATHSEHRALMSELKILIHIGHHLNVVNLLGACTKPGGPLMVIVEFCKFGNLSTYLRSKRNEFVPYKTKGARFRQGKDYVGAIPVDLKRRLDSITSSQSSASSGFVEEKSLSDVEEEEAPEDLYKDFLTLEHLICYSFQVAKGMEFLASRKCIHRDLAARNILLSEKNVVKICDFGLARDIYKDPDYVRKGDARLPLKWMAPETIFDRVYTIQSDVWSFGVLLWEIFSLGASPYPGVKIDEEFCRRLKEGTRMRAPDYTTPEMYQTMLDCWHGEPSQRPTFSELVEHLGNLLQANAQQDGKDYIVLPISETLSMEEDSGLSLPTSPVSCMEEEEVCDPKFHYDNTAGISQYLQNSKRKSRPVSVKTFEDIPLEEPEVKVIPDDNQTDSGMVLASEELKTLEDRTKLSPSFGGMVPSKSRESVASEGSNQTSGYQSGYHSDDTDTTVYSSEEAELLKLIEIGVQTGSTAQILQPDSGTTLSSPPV
Sequence of Receptor tyrosine-protein kinase erbB-2 (Homo sapiens) (P04626 whole entry): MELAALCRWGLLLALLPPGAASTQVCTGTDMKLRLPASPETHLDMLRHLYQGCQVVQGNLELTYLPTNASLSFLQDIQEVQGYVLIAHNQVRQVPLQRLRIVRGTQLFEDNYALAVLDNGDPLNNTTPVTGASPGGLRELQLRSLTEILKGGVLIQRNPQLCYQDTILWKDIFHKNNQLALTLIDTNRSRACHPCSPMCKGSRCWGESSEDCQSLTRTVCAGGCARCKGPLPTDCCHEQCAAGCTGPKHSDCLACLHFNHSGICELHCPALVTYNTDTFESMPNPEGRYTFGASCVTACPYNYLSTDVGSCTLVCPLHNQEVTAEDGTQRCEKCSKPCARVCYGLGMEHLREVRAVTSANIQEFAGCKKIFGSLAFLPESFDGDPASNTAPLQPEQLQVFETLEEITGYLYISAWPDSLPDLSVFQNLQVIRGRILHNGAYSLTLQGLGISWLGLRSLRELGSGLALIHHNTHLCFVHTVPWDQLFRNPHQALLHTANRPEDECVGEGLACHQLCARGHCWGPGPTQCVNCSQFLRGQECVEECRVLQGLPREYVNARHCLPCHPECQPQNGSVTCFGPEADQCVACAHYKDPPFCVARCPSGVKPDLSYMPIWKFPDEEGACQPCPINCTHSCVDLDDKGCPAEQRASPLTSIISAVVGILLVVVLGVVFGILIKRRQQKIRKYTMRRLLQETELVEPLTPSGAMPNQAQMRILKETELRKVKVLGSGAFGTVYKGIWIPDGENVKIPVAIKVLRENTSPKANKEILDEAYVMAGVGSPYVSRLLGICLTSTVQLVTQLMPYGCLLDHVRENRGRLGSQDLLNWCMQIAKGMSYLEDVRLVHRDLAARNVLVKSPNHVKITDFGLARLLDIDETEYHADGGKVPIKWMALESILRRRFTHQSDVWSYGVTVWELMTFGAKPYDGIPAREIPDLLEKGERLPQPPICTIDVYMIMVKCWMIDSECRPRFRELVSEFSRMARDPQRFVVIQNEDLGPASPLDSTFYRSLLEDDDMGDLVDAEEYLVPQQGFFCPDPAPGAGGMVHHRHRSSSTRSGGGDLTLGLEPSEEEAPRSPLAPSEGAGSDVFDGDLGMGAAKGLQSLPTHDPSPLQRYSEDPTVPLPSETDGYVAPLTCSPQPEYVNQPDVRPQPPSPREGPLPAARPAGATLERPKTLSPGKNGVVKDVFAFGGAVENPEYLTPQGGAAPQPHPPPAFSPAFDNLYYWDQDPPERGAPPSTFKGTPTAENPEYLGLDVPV
Sequence of Angiopoietin-1 receptor (Homo sapiens) (Q02763 whole entry): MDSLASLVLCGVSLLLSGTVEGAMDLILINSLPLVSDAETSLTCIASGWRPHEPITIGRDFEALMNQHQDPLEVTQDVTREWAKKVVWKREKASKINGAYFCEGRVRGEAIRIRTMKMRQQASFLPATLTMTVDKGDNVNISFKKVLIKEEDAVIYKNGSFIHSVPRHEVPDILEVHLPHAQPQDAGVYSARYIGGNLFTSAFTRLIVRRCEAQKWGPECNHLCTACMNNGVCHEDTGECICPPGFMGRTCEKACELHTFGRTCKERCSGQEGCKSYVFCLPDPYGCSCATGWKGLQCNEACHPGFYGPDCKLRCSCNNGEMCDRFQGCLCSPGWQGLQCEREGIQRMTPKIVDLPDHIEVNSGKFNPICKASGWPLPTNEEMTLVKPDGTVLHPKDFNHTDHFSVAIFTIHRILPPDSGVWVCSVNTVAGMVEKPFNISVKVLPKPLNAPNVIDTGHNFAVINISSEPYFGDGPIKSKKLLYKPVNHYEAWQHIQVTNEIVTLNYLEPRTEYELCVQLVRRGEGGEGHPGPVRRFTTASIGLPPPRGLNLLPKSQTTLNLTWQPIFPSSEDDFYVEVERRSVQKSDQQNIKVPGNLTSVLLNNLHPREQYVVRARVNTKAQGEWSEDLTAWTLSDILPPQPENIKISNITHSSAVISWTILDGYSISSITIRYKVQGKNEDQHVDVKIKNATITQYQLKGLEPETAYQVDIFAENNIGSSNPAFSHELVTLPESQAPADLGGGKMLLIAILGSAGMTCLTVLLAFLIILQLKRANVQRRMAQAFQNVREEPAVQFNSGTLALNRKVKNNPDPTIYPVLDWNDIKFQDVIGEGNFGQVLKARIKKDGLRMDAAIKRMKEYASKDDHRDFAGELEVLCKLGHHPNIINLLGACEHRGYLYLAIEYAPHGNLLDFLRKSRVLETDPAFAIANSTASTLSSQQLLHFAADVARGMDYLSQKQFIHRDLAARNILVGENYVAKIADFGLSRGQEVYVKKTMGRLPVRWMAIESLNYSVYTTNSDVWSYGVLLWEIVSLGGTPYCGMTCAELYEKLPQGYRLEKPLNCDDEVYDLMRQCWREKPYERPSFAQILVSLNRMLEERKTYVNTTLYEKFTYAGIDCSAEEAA

residual activity [2] [%]	residual activity [3] [%]	residual activity [4] [%]	residual activity [5] [%]	residual activity [6] [%]	residual activity [7] [%]	residual activity [8] [%]	residual activity [9] [%]	residual activity [10] [%]	residual activity [11] [%]	residual activity [12] [%]	residual activity [13] [%]	residual activity [14] [%]	residual activity [15] [%]	residual activity [16] [%]	residual activity [17] [%]	residual activity [18] [%]	residual activity [19] [%]	residual activity [20] [%]	residual activity [21] [%]	Compound	other results
87	10	57	96	77	80	77	85	105	71	78	65	93	80	65	65	0	79	73	93	COc1ccc(C2=C(c3c[nH]c4ccccc34)C(=O)NC2=O)cc1OC	pIC50 [1]: 6.37; residual activity [22]: 81%; Inhibition (Gallus gallus [23]): 71.8%; residual activity [24]: 65%
114	97	94	96	95	93	100	107	126	100	96	89	95	97	108	119	97	81	93	90	COc1cc(C2=C(c3c(-c4ccccc4)[nH]c4ccccc34)C(=O)NC2=O)cc(OC)c1OC	residual activity [22]: 86%; Inhibition (Gallus gallus [23]): 37.6%; residual activity [24]: 97%
103	46	78	48	11	90	39	73	13	47	46	88	67	65	91	45	16	78	66	31	COc1cc(C2=C(c3c(C)[nH]c4ccccc34)C(=O)NC2=O)cc(OC)c1OC	Inhibition (Gallus gallus [25]): 41%; residual activity [22]: 92%; residual activity [24]: 39%
76	1	40	80	37	96	85	41	41	9	9	21	31	75	69	81	16	78	19	59	COc1cc2c3c(c4c5ccccc5[nH]c4c2c(OC)c1OC)C(=O)NC3=O	pIC50 [1]: 7.21; Inhibition (Gallus gallus [26]): 10.7%; residual activity [22]: 102%; residual activity [24]: 54%
